# Columns and labels:
# [1] = tested on: U-937; test: Cytotoxicity against human U937 cells assessed as cell survival after 24 hrs by XTT assay; type: functional, cell-based
# [2] = Cell cycle arrest in human U937 cells assessed as accumulation at subG1 phase at 2 ug/ml after 24 hrs by propidium iodide staining-based flow cytometric analysis (reference value: 15.1%); type: functional; conditions: U-937
# Method in brief: (§1)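 U937 cells in complete RPMI 1640 (10% FBS, 25 mM HEPES, 2 mM glutamine) seeded at 2 × 10^6 cells/ml in flasks, recovered 24 h, then treated with compounds in DMSO (2 µg/ml). Cisplatin (10 µM) served as positive control and DMSO as negative control. Cells were harvested at 24 or 48 h and stained with propidium iodide. Phase percentages were gated on singlet cells by flow cytometry. Three independent experiments.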
# [3] = Cell cycle arrest in human U937 cells assessed as accumulation at G0/G1 phase at 2 ug/ml after 24 hrs by propidium iodide staining-based flow cytometric analysis (reference value: 41.7%); type: functional; conditions: U-937; method in brief: as §1
# [4] = Cell cycle arrest in human U937 cells assessed as accumulation at S phase at 2 ug/ml after 24 hrs by propidium iodide staining-based flow cytometric analysis (reference value: 30.7%); type: functional; conditions: U-937; method in brief: as §1
# [5] = Cell cycle arrest in human U937 cells assessed as accumulation at G2/M phase at 2 ug/ml after 24 hrs by propidium iodide staining-based flow cytometric analysis (reference value: 12.5%); type: functional; conditions: U-937; method in brief: as §1
# [6] = Cell cycle arrest in human U937 cells assessed as accumulation at subG1 phase at 2 ug/ml after 48 hrs by propidium iodide staining-based flow cytometric analysis (reference value: 1.1%); type: functional; conditions: U-937; method in brief: as §1
# [7] = Cell cycle arrest in human U937 cells assessed as accumulation at G0/G1 phase at 2 ug/ml after 48 hrs by propidium iodide staining-based flow cytometric analysis (reference value: 54.6%); type: functional; conditions: U-937; method in brief: as §1
# [8] = Cell cycle arrest in human U937 cells assessed as accumulation at S phase at 2 ug/ml after 48 hrs by propidium iodide staining-based flow cytometric analysis (reference value: 25.7%); type: functional; conditions: U-937; method in brief: as §1
# [9] = Cell cycle arrest in human U937 cells assessed as accumulation at G2/M phase at 2 ug/ml after 48 hrs by propidium iodide staining-based flow cytometric analysis (reference value: 16.6%); type: functional; conditions: U-937; method in brief: as §1
# [10] = tested on: U-937; test: Induction of apoptosis in human U937 cells assessed as necrotic cells at 2 ug/ml after 24 hrs by annexin V-FITC/propidium iodide staining-based flow cytometry (reference value: 24.7%); type: functional
# [11] = tested on: U-937; test: Induction of apoptosis in human U937 cells assessed as late apoptotic cells at 2 ug/ml after 24 hrs by annexin V-FITC/propidium iodide staining-based flow cytometry (reference value: 3%); type: functional
# [12] = tested on: U-937; test: Induction of apoptosis in human U937 cells assessed as early apoptotic cells at 2 ug/ml after 24 hrs by annexin V-FITC/propidium iodide staining-based flow cytometry (reference value: 6.3%); type: functional
# [13] = tested on: U-937; test: Induction of apoptosis in human U937 cells assessed as viable cells at 2 ug/ml after 24 hrs by annexin V-FITC/propidium iodide staining-based flow cytometry (reference value: 66%); type: functional; conditions: U-937, 24 h, read-out: Activity
# [14] = tested on: U-937; test: Induction of apoptosis in human U937 cells assessed as necrotic cells at 2 ug/ml after 48 hrs by annexin V-FITC/propidium iodide staining-based flow cytometry (reference value: 1.4%); type: functional
# [15] = tested on: U-937; test: Induction of apoptosis in human U937 cells assessed as late apoptotic cells at 2 ug/ml after 48 hrs by annexin V-FITC/propidium iodide staining-based flow cytometry (reference value: 11.7%); type: functional
# [16] = tested on: U-937; test: Induction of apoptosis in human U937 cells assessed as early apoptotic cells at 2 ug/ml after 48 hrs by annexin V-FITC/propidium iodide staining-based flow cytometry (reference value: 5.7%); type: functional
# [17] = tested on: U-937; test: Induction of apoptosis in human U937 cells assessed as viable cells at 2 ug/ml after 48 hrs by annexin V-FITC/propidium iodide staining-based flow cytometry (reference value: 81.3%); type: functional; conditions: U-937, 48 h, read-out: Activity
# [18] = Cytotoxicity against human SNO cells assessed as cell survival after 48 hrs by XTT assay
# [19] = tested on: MCF7; test: Cytotoxicity against human MCF7 cells assessed as cell survival after 48 hrs by XTT assay; conditions: MCF7, 48 h
# [20] = tested on: HeLa; test: Cytotoxicity against human HeLa cells assessed as cell survival after 48 hrs by XTT assay
# [21] = tested on: DU-145; test: Cytotoxicity against human DU145 cells assessed as cell survival after 48 hrs by XTT assay; conditions: DU-145, 48 h
# [22] = tested on: U-937; test: Induction of apoptosis in human U937 cells assessed as caspase 3/7 activation at 2 ug/ml after 24 hrs by fluorescence reader relative to control; type: functional
# Method in brief: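 U937 cells (2 × 10^6/ml, 24 h recovery) were exposed for 24 h to compounds in DMSO (2 µg/ml), with cisplatin 10 µM and DMSO controls. Cells were pelleted and resuspended in RPMI, at least 2 × 10^5 cells per well. (DEVD)2 substrate was added and cells incubated 2 h at 37 °C, 5% CO2, resuspended every 20 min. Fluorescence was read at 544/590 and 544/620 nm.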
# [23] = tested on: PBMC; test: Cytotoxicity against human PBMC assessed as cell survival after 24 hrs by fluorescence assay
SMILES,Activity [2] [%],Activity [3] [%],Activity [4] [%],Activity [5] [%],Activity [6] [%],Activity [7] [%],Activity [8] [%],Activity [9] [%],IC50 [18] [µM],IC50 [19] [µM],IC50 [20] [µM],IC50 [21] [µM],also measured
Cc1cc(Cl)c2c(c1O)C(=O)C=CC2=O,18.1,65.6,11.4,4.5,17.9,62.2,14.1,5.3,9.4,10,10.1,9.3,Activity [1]: Not toxic; Activity [10]: 49.6%; Activity [11]: 28.3%; Activity [12]: 17.1%; viability at 2 µg/mL [13]: 5%; Activity [14]: 60.1%; Activity [15]: 36.1%; Activity [16]: 1.9%; viability at 2 µg/mL [17]: 1.9%
CCOc1c(C)cc(Cl)c2c1C(=O)C=CC2=O,,,,,,,,,37.3,32.2,33.2,26.2,
COc1c(C)cc(Cl)c2c1C(=O)C=CC2=O,,,,,,,,,44.9,16.2,41.5,36.5,
Cc1cc(O)c2c(c1F)C(=O)C=CC2=O,8.2,69.2,17.4,4.7,11.8,64.8,15.9,6.9,18.9,20.3,10.2,15.4,Activity [1]: Not toxic; Activity [10]: 61.1%; Activity [11]: 34.2%; Activity [12]: 10.2%; viability at 2 µg/mL [13]: 4.5%; Activity [14]: 53.9%; Activity [15]: 42.6%; Activity [16]: 1%; viability at 2 µg/mL [17]: 1.6%; Activity [22]: -5.21%; IC50 [23]: 189 µM
CC(=O)Oc1cc(OC(C)=O)c2c(OC(C)=O)cc(C)cc2c1OC(C)=O,,,,,,,,,25,82,22.4,64.6,
CC(=O)Oc1c(C)cc(Cl)c2c1C(=O)C=CC2=O,,,,,,,,,28.6,18.7,21.8,12.5,
Cc1cc(O)c2c(c1Cl)C(=O)C=CC2=O,17.1,60.9,16.2,5.4,53.5,30.2,10.5,5.4,17.2,15.7,13.5,29.5,Activity [1]: Not toxic
COc1cccc2c1C(=O)c1c(O)c3c(c(O)c1C2=O)C[C@@](O)(C(=O)CO)C[C@@H]3O[C@H]1C[C@H](N)[C@H](O)[C@H](C)O1 [DOXORUBICIN],,,,,,,,,0.01,,,0.01,
CC(=O)Oc1cc(C)cc2c1C(=O)C=CC2=O,,,,,,,,,28.1,14.7,17.2,24.1,
CCOc1cc(C)cc2c1C(=O)C=CC2=O,,,,,,,,,25.3,23.7,29.7,15,
CC(=O)Oc1cc(C)c(Cl)c2c1C(=O)C=CC2=O,,,,,,,,,28.8,37.9,26.2,25.5,
Cc1cc(O)c2c(c1)C(=O)C(O)=CC2=O,3,53.4,27.3,15.5,10.6,65.1,16.1,7.3,23.2,14.6,5.3,6.8,Activity [22]: 7.39%; IC50 [23]: 54 µM
CCOc1cc(C)c(Cl)c2c1C(=O)C=CC2=O,,,,,,,,,44.2,40,19,25.4,
COc1cc(C)cc2c1C(=O)C=CC2=O,,,,,,,,,22.5,15.3,21.1,30.7,
Cc1ccc2c(c1O)C(=O)C=CC2=O,33.8,43,14.2,8.6,15,62.9,14.6,7,19,15.3,16.4,15.4,Activity [10]: 28.3%; Activity [11]: 31.4%; Activity [12]: 24.8%; viability at 2 µg/mL [13]: 15.5%; Activity [14]: 30.3%; Activity [15]: 43.2%; Activity [16]: 6.4%; viability at 2 µg/mL [17]: 20.1%; Activity [22]: -5.14%
CC(=O)Oc1cc(OC(C)=O)c2c(OC(C)=O)c(C)cc(Cl)c2c1OC(C)=O,,,,,,,,,53.5,57.5,27.9,81.6,
Cc1cc(O)c2c(c1Br)C(=O)C=CC2=O,14.8,63.3,16.8,4.6,13,53,28.8,17.7,14.9,15.5,11.3,46.3,Activity [1]: Not toxic; Activity [10]: 67.1%; Activity [11]: 7%; Activity [12]: 10%; viability at 2 µg/mL [13]: 15.9%; Activity [14]: 53.8%; Activity [15]: 39%; Activity [16]: 3.4%; viability at 2 µg/mL [17]: 3.8%
CC(=O)Oc1cc(OC(C)=O)c2c(OC(C)=O)cc(C)c(Cl)c2c1OC(C)=O,,,,,,,,,56.9,51.1,52.9,59.6,
Cc1cc(O)c2c(c1)C(=O)C=CC2=O [RAMENTACEONE],,,,,,,,,81.4,27.2,66.6,11.9,IC50 [23]: 18.4 µM
COc1cc(C)c(Cl)c2c1C(=O)C=CC2=O,,,,,,,,,24.6,20.6,19.1,26.6,

# From ChEMBL document CHEMBL3351895, “Cytotoxicity of synthesized 1,4-naphthoquinone analogues on selected human cancer cell lines” (Bioorg Med Chem, 2014)
